Laboratory results taken from ChEMBL document CHEMBL4014350, “Alkoxyurea-Based Histone Deacetylase Inhibitors Increase Cisplatin Potency in Chemoresistant Cancer Cell Lines” (J Med Chem, 2017).

Key:
[1] = system: CAL-27; assay: Potentiation of 5 uM cisplatin-induced cytotoxicity against human CAL27 cells assessed as decrease in cell viability by measuring combination index at 200 uM preincubated for 48 hrs followed by cisplatin treatment measured after 72 hrs by MTT assay; assay type: functional; conditions: in the assay text read “at 200 nM” for “at 200 uM”
Summary of the method: (§1)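 HDAC inhibitor was added 48 h before cisplatin, then cells were exposed to cisplatin for 72 h and viability was read by MTT assay. Combination index was computed by the Chou–Talalay method: CI > 1 is antagonism, CI = 1 additive, CI < 0.9 synergism. Points with fraction affected below 0.20 were flagged.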

[2] = system: CAL-27; assay: Potentiation of 0.5 uM cisplatin-induced cytotoxicity against human CAL27 cells assessed as decrease in cell viability by measuring combination index at 300 uM preincubated for 48 hrs followed by cisplatin treatment measured after 72 hrs by MTT assay; assay type: functional; conditions: in the assay text read “at 300 nM” for “at 300 uM”
Summary of the method: (§2)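 Cal27 and cisplatin-resistant Cal27CisR cells were preincubated with the HDAC inhibitor for 48 h, then given cisplatin in combination. Viability was read by MTT after 72 h. The combination index was computed by the Chou–Talalay method: CI > 1 is antagonism, CI = 1 is additive, and CI < 0.9 is synergism. Points with fraction affected below 0.20 were flagged.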

[3] = biological target: T1, Histone deacetylase 1/6 (Homo sapiens) (UniProt Q13547+Q9UBN7); assay: Inhibition of HDAC1/HDAC6 in human Cal27CisR cells assessed as potentiation of cisplatin-induced apoptosis at 0.5 uM preincubated for 48 hrs followed by cisplatin treatment for 6 hrs measured after 24 hrs by propidium iodide dye-based flow cytometry (reference value: 20.3%); assay type: cell-based; design: scale not given: the % may be the effect or the level left
T1 sequence (Q13547 whole entry, looked up): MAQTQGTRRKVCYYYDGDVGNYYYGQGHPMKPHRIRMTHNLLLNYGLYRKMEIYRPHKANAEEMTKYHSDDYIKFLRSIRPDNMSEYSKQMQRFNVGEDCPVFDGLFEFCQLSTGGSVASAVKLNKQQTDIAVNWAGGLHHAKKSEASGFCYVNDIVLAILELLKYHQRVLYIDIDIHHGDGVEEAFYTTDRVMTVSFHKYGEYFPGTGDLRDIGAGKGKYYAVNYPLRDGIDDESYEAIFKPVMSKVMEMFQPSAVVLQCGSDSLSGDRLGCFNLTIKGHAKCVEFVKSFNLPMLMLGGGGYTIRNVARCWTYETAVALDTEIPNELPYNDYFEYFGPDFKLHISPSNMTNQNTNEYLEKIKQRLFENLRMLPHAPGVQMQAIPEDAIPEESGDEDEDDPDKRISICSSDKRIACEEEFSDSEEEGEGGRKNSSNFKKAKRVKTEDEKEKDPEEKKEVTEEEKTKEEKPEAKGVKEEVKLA
T1 sequence (Q9UBN7 whole entry, looked up): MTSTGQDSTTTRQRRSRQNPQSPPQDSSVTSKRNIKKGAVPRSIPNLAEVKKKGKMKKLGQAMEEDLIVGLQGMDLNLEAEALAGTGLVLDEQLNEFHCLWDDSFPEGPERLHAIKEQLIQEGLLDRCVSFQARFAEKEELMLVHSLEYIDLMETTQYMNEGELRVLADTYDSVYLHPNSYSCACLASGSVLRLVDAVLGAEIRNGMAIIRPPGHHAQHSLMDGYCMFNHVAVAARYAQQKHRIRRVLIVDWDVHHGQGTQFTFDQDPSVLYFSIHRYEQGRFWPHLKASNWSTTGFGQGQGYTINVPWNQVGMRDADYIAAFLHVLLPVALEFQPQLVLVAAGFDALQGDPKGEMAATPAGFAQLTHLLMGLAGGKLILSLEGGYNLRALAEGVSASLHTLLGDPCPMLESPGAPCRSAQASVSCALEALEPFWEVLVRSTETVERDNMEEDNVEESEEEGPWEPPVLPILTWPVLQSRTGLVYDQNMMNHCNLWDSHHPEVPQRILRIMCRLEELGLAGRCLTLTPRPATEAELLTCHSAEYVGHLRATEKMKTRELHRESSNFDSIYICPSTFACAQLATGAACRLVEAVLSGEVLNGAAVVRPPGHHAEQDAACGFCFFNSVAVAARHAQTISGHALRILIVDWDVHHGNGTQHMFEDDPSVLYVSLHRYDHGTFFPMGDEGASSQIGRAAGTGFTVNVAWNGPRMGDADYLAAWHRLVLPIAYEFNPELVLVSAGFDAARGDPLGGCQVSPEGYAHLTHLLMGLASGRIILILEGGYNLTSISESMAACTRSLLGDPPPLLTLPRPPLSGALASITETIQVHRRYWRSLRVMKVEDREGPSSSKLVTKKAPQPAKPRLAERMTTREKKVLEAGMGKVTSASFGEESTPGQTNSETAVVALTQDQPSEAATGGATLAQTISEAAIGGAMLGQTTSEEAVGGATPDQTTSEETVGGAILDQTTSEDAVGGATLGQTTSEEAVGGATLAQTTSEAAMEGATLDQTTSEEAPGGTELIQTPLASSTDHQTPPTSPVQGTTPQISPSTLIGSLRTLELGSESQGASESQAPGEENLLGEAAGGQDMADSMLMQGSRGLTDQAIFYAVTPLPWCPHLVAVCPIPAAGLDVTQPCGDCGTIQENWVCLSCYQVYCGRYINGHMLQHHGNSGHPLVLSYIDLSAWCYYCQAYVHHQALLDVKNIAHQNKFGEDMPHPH

[4] = system: CAL-27; assay: Potentiation of 0.5 uM cisplatin-induced cytotoxicity against human CAL27 cells assessed as decrease in cell viability by measuring combination index at 100 uM preincubated for 48 hrs followed by cisplatin treatment measured after 72 hrs by MTT assay; assay type: functional; conditions: in the assay text read “at 100 nM” for “at 100 uM”; summary of the method: as §2
[5] = biological target: T1, Histone deacetylase 1/6 (Homo sapiens); assay: Inhibition of HDAC1/HDAC6 in human Cal27CisR cells assessed as potentiation of 5 uM cisplatin-induced cytotoxicity by measuring combination index at 100 nM preincubated for 48 hrs followed by cisplatin treatment measured after 72 hrs by MTT assay
[6] = system: CAL-27; assay: Potentiation of 0.316 uM cisplatin-induced cytotoxicity against human CAL27 cells assessed as decrease in cell viability by measuring combination index at 700 uM preincubated for 48 hrs followed by cisplatin treatment measured after 72 hrs by MTT assay; assay type: functional; conditions: in the assay text read “at 700 nM” for “at 700 uM”; summary of the method: as §2
[7] = biological target: T1, Histone deacetylase 1/6 (Homo sapiens); assay: Inhibition of HDAC1/HDAC6 in human Cal27CisR cells assessed as potentiation of 3.16 uM cisplatin-induced cytotoxicity by measuring combination index at 400 uM preincubated for 48 hrs followed by cisplatin treatment measured after 72 hrs by MTT assay; assay type: cell-based; summary of the method: as §2
[8] = biological target: T1, Histone deacetylase 1/6 (Homo sapiens); assay: Inhibition of HDAC1/HDAC6 in human Cal27CisR cells assessed as potentiation of 10 uM cisplatin-induced cytotoxicity by measuring combination index at 400 uM preincubated for 48 hrs followed by cisplatin treatment measured after 72 hrs by MTT assay; assay type: cell-based
Summary of the method: (§3)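 Cal27CisR cells preincubated 48 h with the HDAC inhibitor, then exposed to cisplatin for 72 h. Viability read by MTT. Combination index calculated by the Chou–Talalay method: CI > 1 antagonism, CI = 1 additive, CI < 0.9 synergism. Points with fraction affected below 0.20 are flagged. Values are the mean of three experiments.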

[9] = biological target: T1, Histone deacetylase 1/6 (Homo sapiens); assay: Inhibition of HDAC1/HDAC6 in human Cal27CisR cells assessed as potentiation of 5 uM cisplatin-induced cytotoxicity by measuring combination index at 300 nM preincubated for 48 hrs followed by cisplatin treatment measured after 72 hrs by MTT assay
[10] = biological target: T1, Histone deacetylase 1/6 (Homo sapiens); assay: Inhibition of HDAC1/HDAC6 in human Cal27CisR cells assessed as potentiation of 10 uM cisplatin-induced cytotoxicity by measuring combination index at 200 uM preincubated for 48 hrs followed by cisplatin treatment measured after 72 hrs by MTT assay; assay type: cell-based; summary of the method: as §3
[11] = biological target: T1, Histone deacetylase 1/6 (Homo sapiens); assay: Inhibition of HDAC1/HDAC6 in human Cal27CisR cells assessed as potentiation of 20 uM cisplatin-induced cytotoxicity by measuring combination index at 400 nM preincubated for 48 hrs followed by cisplatin treatment measured after 72 hrs by MTT assay
[12] = system: CAL-27; assay: Potentiation of 1 uM cisplatin-induced cytotoxicity against human CAL27 cells assessed as decrease in cell viability by measuring combination index at 100 uM preincubated for 48 hrs followed by cisplatin treatment measured after 72 hrs by MTT assay; assay type: functional; conditions: in the assay text read “at 100 nM” for “at 100 uM”; summary of the method: as §2
[13] = biological target: T1, Histone deacetylase 1/6 (Homo sapiens); assay: Inhibition of HDAC1/HDAC6 in human Cal27CisR cells assessed as potentiation of 3.16 uM cisplatin-induced cytotoxicity by measuring combination index at 100 uM preincubated for 48 hrs followed by cisplatin treatment measured after 72 hrs by MTT assay; assay type: cell-based; summary of the method: as §3
[14] = biological target: T1, Histone deacetylase 1/6 (Homo sapiens); assay: Inhibition of HDAC1/HDAC6 in human Cal27CisR cells assessed as potentiation of 3.16 uM cisplatin-induced cytotoxicity by measuring combination index at 200 uM preincubated for 48 hrs followed by cisplatin treatment measured after 72 hrs by MTT assay; assay type: cell-based; summary of the method: as §3
[15] = system: CAL-27; assay: Potentiation of 5 uM cisplatin-induced cytotoxicity against human CAL27 cells assessed as decrease in cell viability by measuring combination index at 300 uM preincubated for 48 hrs followed by cisplatin treatment measured after 72 hrs by MTT assay; assay type: functional; conditions: in the assay text read “at 300 nM” for “at 300 uM”; summary of the method: as §1
[16] = system: CAL-27; assay: Potentiation of 0.316 uM cisplatin-induced cytotoxicity against human CAL27 cells assessed as decrease in cell viability by measuring combination index at 400 uM preincubated for 48 hrs followed by cisplatin treatment measured after 72 hrs by MTT assay; assay type: functional; conditions: in the assay text read “at 400 nM” for “at 400 uM”; summary of the method: as §2
[17] = system: CAL-27; assay: Potentiation of 2 uM cisplatin-induced cytotoxicity against human CAL27 cells assessed as decrease in cell viability by measuring combination index at 300 uM preincubated for 48 hrs followed by cisplatin treatment measured after 72 hrs by MTT assay; assay type: functional; conditions: in the assay text read “at 300 nM” for “at 300 uM”; summary of the method: as §1
[18] = system: CAL-27; assay: Potentiation of 1 uM cisplatin-induced cytotoxicity against human CAL27 cells assessed as decrease in cell viability by measuring combination index at 200 uM preincubated for 48 hrs followed by cisplatin treatment measured after 72 hrs by MTT assay; assay type: functional; summary of the method: as §2
[19] = biological target: T1, Histone deacetylase 1/6 (Homo sapiens); assay: Inhibition of HDAC1/HDAC6 in human Cal27CisR cells assessed as potentiation of 20 uM cisplatin-induced cytotoxicity by measuring combination index at 200 nM preincubated for 48 hrs followed by cisplatin treatment measured after 72 hrs by MTT assay
[20] = system: CAL-27; assay: Potentiation of 0.316 uM cisplatin-induced cytotoxicity against human CAL27 cells assessed as decrease in cell viability by measuring combination index at 300 uM preincubated for 48 hrs followed by cisplatin treatment measured after 72 hrs by MTT assay; assay type: functional; conditions: in the assay text read “at 300 nM” for “at 300 uM”; summary of the method: as §2

| SMILES | CI [1] | CI [2] | Activity [3] | CI [4] | CI [5] | CI [6] | CI [7] | CI [8] | CI [9] | CI [10] | CI [11] | CI [12] | CI [13] | CI [14] | CI [15] | CI [16] | CI [17] | CI [18] | CI [19] | CI [20] |
| --- | --- | --- | --- | --- | --- | --- | --- | --- | --- | --- | --- | --- | --- | --- | --- | --- | --- | --- | --- | --- |
| COc1cc(NC(=O)NOCCCCCC(=O)NO)c2nc(OC)cc(C)c2c1 | 0.22 | <0.2 | 59.7% | <0.2 | 0.66 | 0.82 | 0.3 | 0.16 | 0.25 | 0.21 | 0.16 | <0.2 | 0.89 | 0.87 | 0.32 | 0.97 | 0.38 | 0.82 | 0.19 | <0.2 |
| COc1cc(NC(=O)NOCCCCCC(=O)NO)c2nccc(C)c2c1 | 0.29 | <0.2 | 59.7% | <0.2 | < 0.2 | 0.68 | < 0.2 | 0.26 | < 0.2 | 0.48 | 0.28 | <0.2 | < 0.2 | < 0.2 | 0.25 | <0.2 | 0.31 | 0.76 | 0.33 | <0.2 |
